What all share (assay type): functional
For assay [1], the system named is Staphylococcus aureus. Nature of the assay: Effect on growth in Staphylococcus aureus FRI-1187 at 3.00 mM after 24 hrs (reference value: 100%). Put shortly:
(§1)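 Test-tube growth assay: 10 ml growth medium (brain heart infusion with 10% fetal bovine serum, MgCl2, L-glutamine) inoculated to 5 × 10^6 CFU/ml from a 24 h 37°C preculture. Compound diluted in medium, or dissolved in methanol with methanol-matched controls. After 24 h at 37°C with 5% CO2, OD600 and viable counts read. Growth given as % of CFU/ml of untreated controls in the same experiment.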

The subject of assay [2] is Staphylococcus aureus. Description: microbe, parasite or virus in culture. The note with it: 24 h.
Assay [3] concerns Staphylococcus aureus. Description: Effect on growth in Staphylococcus aureus MN8 at 2.00 mM after 24 hrs (reference value: 100%). A digest of the protocol:
as §1

Assay [4] concerns Staphylococcus aureus. Nature of the assay: Effect on growth in Staphylococcus aureus FRI-1187 at 1.50 mM after 24 hrs (reference value: 100%). Put shortly: as §1
Assay [5] has as its system Staphylococcus aureus. Nature of the assay: microbe, parasite or virus in culture. As to conditions: 24 h. The source holds these as a separate data set.
The test system of assay [6] is Staphylococcus aureus. Nature of the assay: microbe, parasite or virus in culture. The note with it: 24 h. The source holds these as a separate data set.
Assay [7] has as its system Staphylococcus aureus. Description: Effect on growth in Staphylococcus aureus MN8 at 1.00 mM after 24 hrs (reference value: 100%). A digest of the protocol:
as §1

Assay [8] has as its system Staphylococcus aureus. Description: microbe, parasite or virus in culture. The note with it: 24 h. This is another data set of the same source.
The subject of assay [9] is Staphylococcus aureus. Nature of the assay: microbe, parasite or virus in culture. As to conditions: 26 h.
Assay [10] has as its system Staphylococcus aureus. Description: microbe, parasite or virus in culture. The note with it: 26 h. The source holds these as a separate data set.
The test system of assay [11] is Staphylococcus aureus. Nature of the assay: microbe, parasite or virus in culture. As to conditions: 28 h.
Assay [12] deals with Staphylococcus aureus. Description: microbe, parasite or virus in culture. As to conditions: 32 h.
For assay [13], the system named is Staphylococcus aureus. Nature of the assay: microbe, parasite or virus in culture. The note with it: 24 h. This is another data set of the same source.
Assay [14] concerns Staphylococcus aureus. Description: microbe, parasite or virus in culture. The note with it: 32 h. The source holds these as a separate data set.
Assay [15] concerns Staphylococcus aureus. Description: microbe, parasite or virus in culture. The note with it: 32 h. The source holds these as a separate data set.
For assay [16], the system named is Staphylococcus aureus. Nature of the assay: Effect on growth in Staphylococcus aureus MN8 at 0.75 mM after 24 hrs (reference value: 100%). Put shortly:
as §1

Assay [17] relates to Staphylococcus aureus. Description: microbe, parasite or virus in culture. As to conditions: 24 h. This is another data set of the same source.
In assay [18] the test system is Staphylococcus aureus. Nature of the assay: Effect on growth in Staphylococcus aureus MN8 at 3.20 mM after 24 hrs (reference value: 100%). A digest of the protocol:
as §1

For assay [19], the system named is Staphylococcus aureus. Nature of the assay: microbe, parasite or virus in culture. The note with it: 24 h. This is another data set of the same source.
The subject of assay [20] is Staphylococcus aureus. Nature of the assay: Effect on growth in Staphylococcus aureus MN8 at 6.40 mM after 24 hrs (reference value: 100%). A digest of the protocol:
as §1

In assay [21] the test system is Staphylococcus aureus. Nature of the assay: microbe, parasite or virus in culture. As to conditions: 24 h. This is another data set of the same source.
Assay [22] concerns Staphylococcus aureus.
The test system of assay [23] is Staphylococcus aureus. Description: Effect on growth in Staphylococcus aureus MN8 at 0.10 % after 24 hrs (reference value: 100%). Put shortly: as §1
Assay [24] relates to Staphylococcus aureus. Description: microbe, parasite or virus in culture. The note with it: 24 h. This is another data set of the same source.
The test system of assay [25] is Staphylococcus aureus. Description: Effect on growth in Staphylococcus aureus MN8 at 75.00 mM after 24 hrs (reference value: 100%). Put shortly: as §1
The subject of assay [26] is Staphylococcus aureus. This is another data set of the same source.
For assay [27], the system named is Staphylococcus aureus. Nature of the assay: Effect on growth in Staphylococcus aureus MN8 at 0.50 % after 24 hrs (reference value: 100%). A digest of the protocol:
as §1

Assay [28] has as its system Staphylococcus aureus. Nature of the assay: microbe, parasite or virus in culture. As to conditions: 24 h. This is another data set of the same source.
The subject of assay [29] is Staphylococcus aureus. Nature of the assay: microbe, parasite or virus in culture. The note with it: 24 h. This is another data set of the same source.
Assay [30] relates to Staphylococcus aureus. Description: Effect on growth in Staphylococcus aureus MN8 at 0.65 mM after 24 hrs (reference value: 100%). A digest of the protocol: as §1
In assay [31] the test system is Staphylococcus aureus. Description: microbe, parasite or virus in culture. As to conditions: 24 h. The source holds these as a separate data set.
Assay [32] concerns Staphylococcus aureus. Nature of the assay: Effect on growth in Staphylococcus aureus MN8 at 6.50 mM after 24 hrs (reference value: 100%). Put shortly:
as §1

Assay [33] relates to Staphylococcus aureus. Description: Effect on growth in Staphylococcus aureus MN8 at 7.50 mM after 24 hrs (reference value: 100%). A digest of the protocol:
as §1

Assay [34] deals with Staphylococcus aureus. Description: Effect on growth in Staphylococcus aureus MN8 at 37.50 mM after 24 hrs (reference value: 100%). A digest of the protocol: as §1
Assay [35] deals with Staphylococcus aureus. Description: microbe, parasite or virus in culture. As to conditions: 24 h. This is another data set of the same source.
For assay [36], the system named is Staphylococcus aureus. Nature of the assay: microbe, parasite or virus in culture. The note with it: 24 h. This is another data set of the same source.
The test system of assay [37] is Staphylococcus aureus. Description: Effect on growth in Staphylococcus aureus MN8 at 0.67 mM after 24 hrs (reference value: 100%). Put shortly:
as §1

Assay [38] has as its system Staphylococcus aureus. Description: microbe, parasite or virus in culture. The note with it: 24 h. The source holds these as a separate data set.
The test system of assay [39] is Staphylococcus aureus. Nature of the assay: Effect on growth in Staphylococcus aureus MN8 at 0.01 mM after 24 hrs (reference value: 100%). Put shortly:
as §1

Assay [40] deals with Staphylococcus aureus. Description: Effect on growth in Staphylococcus aureus FRI-1187 at 0.05 mM after 24 hrs (reference value: 100%). A digest of the protocol:
as §1

The test system of assay [41] is Staphylococcus aureus. Nature of the assay: Effect on growth in Staphylococcus aureus MN8 at 0.05 mM after 24 hrs (reference value: 100%). Put shortly: as §1
Assay [42] concerns Staphylococcus aureus. Nature of the assay: Effect on growth in Staphylococcus aureus FRI-1187 at 0.50 mM after 24 hrs (reference value: 100%). Put shortly: as §1
Assay [43] concerns Staphylococcus aureus. Nature of the assay: microbe, parasite or virus in culture. As to conditions: 24 h. This is another data set of the same source.
The test system of assay [44] is Staphylococcus aureus. Nature of the assay: microbe, parasite or virus in culture. As to conditions: 24 h. The source holds these as a separate data set.

Consider 15 molecules from ChEMBL document CHEMBL1649163, “Surfactants, aromatic and isoprenoid compounds, and fatty acid biosynthesis inhibitors suppress Staphylococcus aureus production of toxic shock syndrome toxin 1” (2009).

Regarding `Oc1c(Cl)cc(Cl)c(Cl)c1Cc1c(O)c(Cl)cc(Cl)c1Cl` [HEXACHLOROPHENE], the Activity was determined as 35.2% in assay [1], 123.7% in [3], 75% in assay [4] and 143.81% in assay [7]. For the same molecule, testing at 1500 µM in assay [2] gave an inhibition of 74.3%. Further, in [5], the inhibition at 2000 µM is 19.6%. The molecule also showed an inhibition at 1000 µM in assay [6] of 48.1%. In addition, the inhibition at 3000 µM in [8] worked out at 63.5%.

As to `CCCCCCCCCCCCOCCOCCOCCOCCO` [LAURETH 4], the inhibition at 2000 µM in assay [9] turned out to be 1.7%; in [15] it was 0.1%. Besides, the inhibition at 20000 µM worked out at 1.5% in assay [10] and 0% in assay [14]. The inhibition at 10000 µM in assay [11] amounted to 2.9%; in [12] it was 0%; in [13], 0.2%.

`C=CC(C)(O)CCC=C(C)C` (stereo unspecified) [LINALOOL]: the Activity in assay [16] came out at 121.6%. The molecule also yielded an inhibition at 750 µM in assay [17] of 12.2%.

As to `CC1CCC(C(C)C)C(O)C1` (stereo unspecified) [MENTHOL], the Activity worked out at 119.5% in assay [18] and 32.2% in assay [20]. Also, 6400 µM produced 1.8% inhibition in assay [19]. This molecule gave an inhibition at 3200 µM in assay [21] of 24.4%.

Turning to `COC(=O)c1ccc(O)cc1` [METHYLPARABEN], the “inhibition (INH)” value in assay [22] is 20.7%. The molecule also registered an Activity in assay [23] of 21.4%.

`C=CC(=C)CCC=C(C)C` [MYRCENE] showed an inhibition at 75000 µM in assay [24] of 75.2%. For the same molecule, the Activity in assay [16] is recorded as 110.8%; in assay [25], 76.5%. The same molecule returned an inhibition at 750 µM in [17] of 60.3%.

Consider `OCCOc1ccccc1` [PHENOXYETHANOL], for which the “inhibition (INH)” value in [22] is listed as 42.3%; in [26], 25.1%. In addition, the values for the Activity in assay [27] and in assay [23] were 32.3% and 54.3%, respectively.

Regarding `NC(=O)c1ccccc1O` [SALICYLAMIDE], the “inhibition (INH)” value in assay [22] was found to be 49.2%; in [26], 11.3%. Further, the figures for the Activity in assay [27] and in [23] were 14.5% and 61.5%, respectively.

For the molecule `O=C(O)c1ccccc1O` [SALICYLIC ACID], the “inhibition (INH)” value in assay [22] was 26.3%. Further, in assay [23], the Activity came to 31%.

For the molecule `CCCCCCCCCCCCN(CCC(=O)O)CCC(=O)O` [SODIUM LAURIMINODIPROPIONIC ACID], the inhibition at 2200 µM in [28] stood at 1%.

In assay [29], `CC1=CCC(O)(C(C)C)CC1` (stereo unspecified) [TERPINEOL] registered an inhibition at 650 µM of 82.3%. Besides, the Activity was determined as 112.7% in [30] and 90.5% in [32]. In assay [31], testing at 6500 µM gave an inhibition of 12.4%.

Consider `CC1(O)CCC(C(C)(C)O)CC1` (stereo unspecified) [TERPIN], for which the results for the Activity in [33] and in assay [34] were 124.7% and 118.7%, respectively. For the same molecule, 7500 µM produced 77.9% inhibition in assay [35]. In [36], testing at 37500 µM gave an inhibition of 23.8%.

As to `Cc1ccc(C(C)C)c(O)c1` [THYMOL], in assay [37], the Activity is recorded as 99%. In addition, the inhibition at 670 µM in assay [38] was 37.4%.

Take `Oc1cc(Cl)ccc1Oc1ccc(Cl)cc1Cl` [TRICLOSAN]: the Activity in [39] was 5.6%; in [40], 136.4%; in assay [41], 0%; in [42] it was 35.5%. Also, at 500 µM the inhibition in [43] was 3.7%. Further, in assay [44], testing at 50 µM gave an inhibition of 9.9%.

For the molecule `COc1cc(C(=O)O)ccc1O` [VANILLIC ACID], in assay [22], the “inhibition (INH)” value amounted to 38.5%. The molecule further gave an Activity in assay [23] of 24.5%.

Usually inhibition stands for the drop in the measured response relative to a control, in per cent. Read a high inhibition as a strong effect.
